MPTP inh: permeability transition pore inhibition | isolated mouse mitochondria, Ca2+ swelling absorbance, 30 min | inhibition, % at 10 µM | hit rate 1.4% among 360,000 | AID 602449;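 active = inhibition of 50% or more, scaled per plate between neutral and stimulator controls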;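 note: 0% = DMSO wells given calcium and 100% = 1 mM EGTA wells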
NR3A LBD binder: modulates the human NR3A ligand-binding domain | NR3A LBD differential scanning fluorimetry, Tm shift; 0% = protein alone, 100% = glycine-bound protein | Tm shift relative to glycine control, % at 25 µM | hit rate 2.5% among 340,000;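 active = melting temperature shift of at least 10% of the positive control shift, at one fixed dose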
proCasp7 act: activates human procaspase-7, counter-screen for procaspase-3 activators | P55210 | recombinant procaspase-7, Ac-DEVD-pNA absorbance 405 nm; D23A/D198A/D206A triple mutant, cannot self-cleave; scale: DMSO 0, 5 µM enzyme 100 | activation, % at 8.5 µM | hit rate 0.093% among 330,000;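 active = percent activation above the screen-wide mean plus 3 SD, cut at about 25% in these data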
Target sequence (P55210 whole entry D23A/D198A/D206A): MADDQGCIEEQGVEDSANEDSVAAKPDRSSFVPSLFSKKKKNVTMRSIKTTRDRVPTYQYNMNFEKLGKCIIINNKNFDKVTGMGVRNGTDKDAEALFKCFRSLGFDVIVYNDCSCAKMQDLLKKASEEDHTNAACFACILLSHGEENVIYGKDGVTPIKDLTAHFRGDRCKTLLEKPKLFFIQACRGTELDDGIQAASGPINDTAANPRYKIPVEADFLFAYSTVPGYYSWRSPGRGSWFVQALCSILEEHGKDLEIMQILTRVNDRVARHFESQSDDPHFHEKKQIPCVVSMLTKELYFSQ
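signal = Epi-absorbance of released pNA at 405 nm, two timepoints | assay system = Uncleavable procaspase-7 mutant enzyme | reagent = Ac-DEVD-pNA substrate, 400 µM as added | times = 1 h enzyme–compound preincubation and 2 h substrate reaction, both 25 °C | benchmarks = low DMSO alone, high DMSO plus 5 µM PC-7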
aDG glyco up: alpha-DG glycosylation activation; Pro5-aDG cells, alpha-DG glycosylation AlphaScreen (IIH6); 0% Pro5, 100% B10-LARGE cell signal; hit rate 0.22% among 360,000; activation, % at 10 µM;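 active = activation of at least 8% versus controls, or a plate z-score of at least 8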;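 note: Pro5 are CHO cells carrying HIG-tagged alpha-DG that lacks glycosylation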
proCasp3 act: activators of human procaspase-3 | P42574 | recombinant procaspase-3 D3A, Ac-DEVD-pNA absorbance 405 nm | hit rate 0.11% among 330,000 | activation, % at 8.5 µM;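 active = activation above the mean of all tested compounds plus 3 SD, cut at about 21% in these data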;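 note: 0% = DMSO alone and 100% = DMSO wells spiked with extra 5 µM PC-3 D3A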
Target sequence (P42574 whole entry D9A/D28A/D175A): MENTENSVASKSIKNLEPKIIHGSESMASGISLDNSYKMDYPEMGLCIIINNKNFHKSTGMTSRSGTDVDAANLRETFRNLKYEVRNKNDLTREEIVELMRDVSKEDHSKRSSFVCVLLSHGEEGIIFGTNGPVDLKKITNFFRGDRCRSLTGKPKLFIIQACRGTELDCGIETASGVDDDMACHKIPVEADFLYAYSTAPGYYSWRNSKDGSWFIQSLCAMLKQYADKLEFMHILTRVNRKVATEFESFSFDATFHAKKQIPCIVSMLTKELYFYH
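Test system: Procaspase-3 D3A mutant; medium: Zinc-free HEPES/NaCl buffer with 0.01% Triton X-100 at pH 7.4; reagent: DEVD-pNA substrate; doses: one concentration, 8.5 µM nominal, 0.8% DMSO; times: 1 h preincubation plus 2 h reaction at 25 °C; signal: Epi-absorbance at 405 nm of released p-nitroaniline, 0 and 120 min; replicates: singlicate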
An asterisk follows results filed as active. In the library only some 3.7% were active in any assay of this set; here they are far more common.

`COc1cc(-c2cnc3c(NC=O)cc(-c4ccccc4Cl)cn23)cc(OC)c1OC` gave MPTP inh 1 and aDG glyco up 0.
O=C(COC(=O)c1cnccn1)NCCc1ccc(Cl)cc1 was read as MPTP inh -1, NR3A LBD binder -2 and aDG glyco up 0.
`COc1ccc(Cl)cc1Nc1nc(-c2cccnc2)cs1` gave MPTP inh 0, NR3A LBD binder 24*, proCasp7 act -1, aDG glyco up 0 and proCasp3 act -7.
For CC(OC(=O)c1c2c(nc3ccccc13)/C(=C\c1ccc3c(c1)OCO3)CCC2)C(=O)Nc1ccc(S(N)(=O)=O)cc1 (configuration not stated) the results were MPTP inh 0, NR3A LBD binder 22* and aDG glyco up 0.
Cc1ccc(C(=O)/C=C/Nc2ccc3c(c2)OCO3)cc1 was read as MPTP inh 1, NR3A LBD binder 17*, proCasp7 act -35, aDG glyco up 0 and proCasp3 act -28.
For CC(C)OCC1CC(CC(=O)Nc2ccc([N+](=O)[O-])cc2)C(=O)O1 (configuration not stated) the results were MPTP inh 1, NR3A LBD binder 18*, proCasp7 act -8, aDG glyco up -1 and proCasp3 act -3.
COCCNc1nc(NCc2ccccc2F)c2sccc2n1 was read as MPTP inh 0 and aDG glyco up 4.
`O=C(Cn1cc(COc2ccc3ccc(=O)oc3c2)nn1)c1ccc(O)cc1` gave MPTP inh -1, NR3A LBD binder 46* and aDG glyco up 0.
`Cc1cccc(NC(=S)NC2CC3CCCC(C2)N3Cc2ccccc2)c1C` (configuration not stated) gave MPTP inh -2, NR3A LBD binder 0, proCasp7 act -3, aDG glyco up 1 and proCasp3 act -2.
Screening CN(C)Cc1c(C(=O)N/N=C/c2ccoc2)nnn1-c1nonc1N returned MPTP inh -1, NR3A LBD binder 5, proCasp7 act -4, aDG glyco up 0 and proCasp3 act -5.
For CN(Cc1c(C(=O)N/N=C/c2cccc(F)c2)nnn1-c1nonc1N)c1ccccc1 the results were MPTP inh 1, NR3A LBD binder 37*, proCasp7 act 0, aDG glyco up 0 and proCasp3 act 6.
For COc1cc(/C=N/NC(N)=S)ccc1OC(=O)c1ccc(C)cc1 the results were MPTP inh 0, NR3A LBD binder 26*, proCasp7 act 0, aDG glyco up 0 and proCasp3 act 2.
For CCN(CC)S(=O)(=O)c1ccc2oc(C(=O)NCCN3CCOCC3)c(C)c2c1 the results were MPTP inh -3, NR3A LBD binder 58*, proCasp7 act -3, aDG glyco up 0 and proCasp3 act -7.
C[C@H](CO)N1C[C@H](C)[C@@H](CN(C)S(=O)(=O)c2ccccc2)Oc2c(NC(=O)Nc3ccccc3)cccc2C1=O was read as MPTP inh -1, NR3A LBD binder 1, proCasp7 act 3, aDG glyco up 0 and proCasp3 act -2.
For CCCC(CNC(C)=O)(C1=CCCCC1)c1ccccc1 (configuration not stated) the results were MPTP inh 10 and aDG glyco up 0.
O=C1CCc2cc(NS(=O)(=O)c3cc(F)ccc3F)cc3c2N1CC3 was read as MPTP inh -1, NR3A LBD binder 0, proCasp7 act 12, aDG glyco up 0 and proCasp3 act -5.
CCOc1ccc(/C=N/NC(=O)c2cc3ccccc3cc2OC)cc1 was read as MPTP inh -2, NR3A LBD binder 24*, proCasp7 act 3, aDG glyco up 0 and proCasp3 act 0.
Cc1csc(NC(=O)c2sc3nc(-c4cccs4)ccc3c2N)n1 was read as NR3A LBD binder 28*, proCasp7 act -28 and proCasp3 act -27.
`O=C(Nc1ccccc1Br)C(=O)N1CCCC1` gave MPTP inh 0, NR3A LBD binder -1, proCasp7 act 2, aDG glyco up 0 and proCasp3 act 0.
`O=C(CSc1n[nH]c(=O)n1Cc1ccccc1)Nc1ccc(N2CCOCC2)cc1` gave MPTP inh 1, NR3A LBD binder 0 and aDG glyco up 0.
`CCc1cccc2c(C(=O)CN3C(=O)C(=O)N(C4CCCC4)C3=O)c[nH]c12` gave MPTP inh -1, NR3A LBD binder 23*, proCasp7 act -4, aDG glyco up 0 and proCasp3 act 7.
`COc1ccc(/C=N/NC(=O)c2ccc(CN3c4cccc5cccc(c45)S3(=O)=O)cc2)cc1` gave MPTP inh 1, NR3A LBD binder 22*, proCasp7 act 7, aDG glyco up 0 and proCasp3 act 1.
Screening CCCOc1ccc(N2C(=O)CC(N(Cc3ccc(OC)cc3)C(=S)Nc3ccccc3)C2=O)cc1 (configuration not stated) returned MPTP inh -20, NR3A LBD binder 24*, proCasp7 act 7, aDG glyco up 0 and proCasp3 act 7.
c1ccc(-c2ccncn2)cc1 was read as MPTP inh -2, NR3A LBD binder -1 and aDG glyco up 0.
CCN(CC)c1ccc(C=Nc2ccc(C)cc2)c(O)c1 was read as MPTP inh 0, NR3A LBD binder 13*, proCasp7 act 2, aDG glyco up 0 and proCasp3 act 8.
Screening OCCN(Cc1ccccn1)Cc1ccccn1 returned MPTP inh -8 and aDG glyco up 0.
Screening Cc1cc(Cl)ccc1NC(=S)NCCCO returned MPTP inh -1, NR3A LBD binder -3, proCasp7 act 6, aDG glyco up 0 and proCasp3 act -13.
`C[n+]1ccccc1/C=C1\Sc2ccccc2N1CCO` gave MPTP inh -2, NR3A LBD binder -2, proCasp7 act -5, aDG glyco up 0 and proCasp3 act -10.
Screening CNc1oc(-c2ccccc2F)nc1S(=O)(=O)c1ccc(C)cc1 returned MPTP inh 0, NR3A LBD binder 13*, proCasp7 act -22, aDG glyco up 0 and proCasp3 act -8.
Screening O=C(Nc1ccccc1)Nc1snnc1C(=O)Nc1cccc(O)c1 returned MPTP inh 0, NR3A LBD binder 24* and aDG glyco up 0.

Screening results: PubChem BioAssay, several laboratories
